Only some compounds are listed: those with a hit (about 2.3% of all), similar ones and a draw of the others.
Mcl1 Bid PPI – Mcl-1/Bid interaction inhibition | AID 1021 | TR-FRET Mcl-1/Bid-Dy647 peptide binding, 1536-well | inhibition, % at 21.7 µM | 220,000 compounds, 0.97% hits;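 active means compounds that cut the binding signal by more than half at the single screening dose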;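 further: His-tagged Mcl-1 with europium anti-His antibody binding Bid BH3 peptide; 0% = Mcl-1 plus peptide wells and 100% = peptide-only wells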
Pemphigus Ab inh – human desmoglein-3 autoantibody binding inhibition. binding (percent of control), % at 10 µM. P32926. 310,000 compounds, 0.48% hits. DSG3-coupled beads, scFv-anti-DSG3-GFP binding, flow cytometry; hits give low values. AID 588358;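 active means binding more than 3 SD below its plate's average and above zero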;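 further: hits lower antibody fragment binding to DSG3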
T cell modulator – T cell immune modulation candidate | 2C CD8+ T cell-vesicle binding, flow cytometry; hits give low values | response (vesicle binding), % at 7 µM | 330,000 compounds, 0.068% hits | AID 2052;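 active means response, share of CD8 T cells binding vesicles, and their 90th percentile fluorescence all below set limits, cut at about 80% in these data, passing the limit was not always enough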;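 further: values below 100% mean blocked vesicle binding to the CD8+ T cells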
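incubation = binding step 1.5 h, 37 °C, antibody labelling 20 min, ice | test system = 2C mouse CD8+ T cells | read-out basis = percent CD8+ FL2 mean versus row control | controls = Peptide-free naked vesicles (low) and QL9 vesicles with 0.7% DMSO vehicle (high) | detection = flow cytometry of vesicle-bound cells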
Mcl1 Noxa PPI – disrupts binding of human Mcl-1 to Noxa peptide; 220,000 compounds, 1.5% hits; Q07820; TR-FRET Mcl-1/Noxa peptide binding, 2 h; AID 1022; inhibition, % at 21.7 µM;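 active means compounds that cut the protein-peptide binding signal by more than 50% relative to plate controls in a single-dose test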;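 further: His-tagged Mcl-1 with rhodamine Noxa BH3 peptide and terbium anti-His antibody; 0% = Mcl-1 plus Noxa peptide wells and 100% = peptide-only wells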
MCL1 BIM primary – inhibitors of human MCL1 binding to BIM-BH3 peptide; Q07820; GST-MCL1 / FITC-Bim-BH3 fluorescence polarization; inhibition, % at 10.9 µM; 320,000 compounds, 0.68% hits;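 active means inhibition above the mean inhibition of all tested compounds plus 3 SD, set per campaign, cut at about 40% in these data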;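 further: 0% = DMSO wells and 100% = unlabeled Bim-BH3 peptide control; higher means more loss of mP so more displacement of Bim peptide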
Bim-Mcl-1 – disrupts Bim peptide binding to human Mcl-1; Q07820; Bead-based flow cytometry, Bim peptide-Mcl-1 binding; inhibition, % at 10 µM; 190,000 compounds, 0.1% hits; in the data active means inhibition above about 40%;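 further: 0% = no compound tracer wells and 100% = peptide blocker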
Bcl-xL conf – counter-screen for MCL1 inhibitors: confirmation of human Bcl-xL inhibitors. shares compounds with MCL1 BIM primary. GST-Bcl-xL / FITC-Bim BH3 peptide FP binding. inhibition, % at 10.9 µM. 1,700 compounds, 54% hits. AID 2166;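 active means inhibition above a cutoff equal to the mean inhibition of all tested compounds plus 3 SD, cut at about 30% in these data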;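 further: 0% = DMSO wells and 100% = unlabeled Bim BH3 control peptide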
MCL1 BIM confirm – MCL1-BIM-BH3 interaction inhibition, confirmation | inhibition, % at 10.9 µM | shares compounds with MCL1 BIM primary | 1,700 compounds, 61% hits | GST-MCL1 / FITC-Bim-BH3 fluorescence polarization | AID 2168;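 active means inhibition above the average of all tested compounds plus 3 SD, cut at about 40% in these data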;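 further: 0% = DMSO wells and 100% = unlabeled Bim-BH3 control peptide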
Active calls of the source: *; i = inactive; · = no result given; + = active, no number.

SMILES	Mcl1 Bid PPI	Pemphigus Ab inh	T cell modulator	Mcl1 Noxa PPI	MCL1 BIM primary	Bim-Mcl-1	Bcl-xL conf	MCL1 BIM confirm
NC(=O)c1ccsc1N	-17	·	206	24	189*	0	11	2
Cc1ccc(C)c(S(=O)(=O)N2CCN(c3nc(-c4cccnc4)nc4ccccc34)CC2)c1	·	·	177	·	-9	·	·	·
Cc1cccc(N=C2NC(=O)S/C2=C\c2ccco2)c1	4	85	124	35	42*	0	28	33
COc1ccc2oc(=O)c(C(=O)Nc3ccccc3O)cc2c1	-9	84	407	26	2	·	·	·
Cc1c(C)c2cc(Cl)c(O)c(CN(C)C)c2oc1=O	-27	105	335	10	11	0	·	·
CCOC(=O)CSc1nc(N2CCOCC2)c2c(c1C#N)CC(C)(C)N(C)C2	-16	97	229	-3	56*	4	8	13
COc1cc(SSc2cc(OC)cc([N+](=O)[O-])c2N)c(N)c([N+](=O)[O-])c1	-13	101	24	75*	55*	·	31*	53*
Cc1nn(-c2ccccc2)c2c1C(c1ccc(O)c(O)c1)N1C(=N2)C(Nc2ccccc2)=Nc2ccccc21 (stereo not given)	0	95	375	38	70*	3	18	19
COc1ccc(NC(=O)N(C)C[C@@H]2OCc3cnnn3CCCC(=O)N([C@@H](C)CO)C[C@H]2C)cc1	·	100	·	·	·	·	·	·
CC1(OC(=O)c2ccco2)C(=O)C=C2C=C(C3CC3)OC=C2C1=O (stereo not given)	·	96	477	·	79*	·	40*	59*
N=c1c(C(=O)NCc2ccco2)cc2c(=O)n3ccccc3nc2n1C1CCCC1	·	122	226	·	63*	·	157*	194*
COc1ccc(/C=C(\C#N)C(=O)NCc2ccccc2)cc1O	·	94	153	·	-2	·	·	·
O=C1CCCC2=C1C(c1ccc(Cl)cc1)C1C(=O)c3ccccc3C1=N2 (stereo not given)	-31	105	326	45	6	0	·	·
Cc1ccc(Nc2nc(-c3ccccc3)c(CC(=O)O)s2)cc1	-23	102	173	12	-44	9	·	·
Cc1cccn2c(=O)c3cc(C(=O)NCc4ccco4)c(=N)n(C(C)C)c3nc12	3	90	200	20	90*	0	39*	63*
O=C(N/N=C/c1cccc(F)c1)c1cc(-c2ccco2)nc2ccccc12	-19	59	394	91*	74*	-2	24	64*
COc1ccc2oc(C(=O)N3CCN(S(=O)(=O)c4cccc([N+](=O)[O-])c4)CC3)c(C)c2c1	·	114	280	·	46*	·	6	8
CCOC(=O)C1=C(CSc2nc3c(cc2C#N)CN(C)CC3)OC(N)=C(C#N)C1c1ccccc1 (stereo not given)	-16	107	448	33	85*	-4	16	8
COc1ccc(NC(=O)c2cccc(NC3=NC4CS(=O)(=O)CC4S3)c2)cc1Cl (stereo not given)	·	98	i	·	-2	·	·	·
N#C/C(=C\c1ccc(-c2ccc(F)cc2)o1)C(=O)Nc1nc(-c2cccs2)cs1	22	99	241	57*	41*	1	45*	73*
O=C1c2cccnc2C(Nc2ccc(Cl)cc2)N1Cc1cccs1 (stereo not given)	3	86	206	5	10	0	·	·
O=C(Nc1nc(-c2cccnc2)cs1)c1ccccc1Cl	-6	101	253	-16	6	-3	·	·
CCOC(=O)c1[nH]cnc1N=Nc1c(O)ccc2ccccc12	-49	97	413	24	93*	-1	75*	84*
Nc1c(C(=O)O)ccc2c1C(=O)c1ccccc1C2=O	-33	95	116	26	13	2	·	·
CC(CN1CCOCC1)OC(=O)c1ccccc1Cl (stereo not given)	·	102	207	·	2	·	·	·
SMILES	Mcl1 Bid PPI	Pemphigus Ab inh	T cell modulator	Mcl1 Noxa PPI	MCL1 BIM primary	Bim-Mcl-1	Bcl-xL conf	MCL1 BIM confirm
c1ccc2[nH]c3cc4ncnc4cc3nc2c1	-22	88	542	12	+	13	+	+
CC1(C)CC(=O)C=C(c2n[nH]nc2-c2ccccc2)C1	·	110	·	·	·	·	·	·
CC(C)N=c1cc2n(-c3ccc(Cl)cc3)c3ccccc3nc-2cc1Nc1ccc(Cl)cc1	·	·	698	·	118*	·	+	+
Cc1ccccc1C(=O)NCC(=O)NC1CC1	·	99	345	·	·	·	·	·
COc1ccc2ccccc2c1C(O)c1nccn1C (stereo not given)	-3	100	415	-7	+	-1	164*	197*
CC1CCCC(C)N1C(=O)COC(=O)c1cccnc1Cl (stereo not given)	·	·	621	·	·	·	·	·
CCN(CC(=O)Nc1c(F)cccc1F)C(=O)/C=C/c1ccc2ccccc2n1	·	77*	327	·	86*	·	21	90*
COc1cc(C(=O)Nc2nnc(S(=O)(=O)N3CCCCCC3)s2)cc(OC)c1OC	·	96	230	·	5	·	·	·
NC(=O)c1cc2ccc(O)cc2oc1=NCc1ccccc1	-11	91	531	2	151*	-3	170*	199*
CC1=NN(c2cccc(C(=O)O)c2)C(=O)/C1=C\C=C\c1ccco1	-16	103	443	98*	81*	0	30*	68*
Cc1cc(=O)n(C(C)c2ccccc2)n1C(C)c1ccccc1 (stereo not given)	·	100	·	·	·	·	·	·
Cc1ccc(Cl)c(OCC(=O)NCC(c2cccs2)N2CCOCC2)c1 (stereo not given)	·	105	181	·	-2	·	·	·
CNC(=O)C[C@H]1C(=O)N(C2CCCCC2)C[C@@H]1c1ccc(Br)cc1	·	101	·	·	·	·	·	·
CCCSc1ccc([C@H]2N[C@@](CC(C)C)(C(=O)OC)[C@H]3C(=O)N(CC)C(=O)[C@@H]23)cc1	·	103	309	·	·	·	·	·
O=c1ccc2c(-c3ccccc3)c3ccc(O)cc3oc-2c1	·	170	374	·	110*	·	119*	121*
CCC(NC(=S)NC1CCCCC1)c1ccc(C)cc1 (stereo not given)	·	·	604	·	·	·	·	·
CC(CNC(=O)c1ccccc1[N+](=O)[O-])NC(=O)c1ccccc1[N+](=O)[O-] (stereo not given)	·	·	517	·	4	·	·	·
N#C/C(=C\c1c(Cl)cccc1Cl)c1nc2ccccc2o1	-2	118	216	-5	-3	-5	·	·

Screens (PubChem)
